Experiment [1] addresses Sodium-dependent dopamine transporter (Rattus norvegicus, UniProt P23977). The experiment can be described thus: In vitro binding affinity in LLC-PK1 cells by Dopamine transporter binding assay by using [125I]IPT as a radioligand. In kind it is cell-based. Put shortly: (§1)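 LLC-PK1 cell membrane homogenates overexpressing DAT or NET. Incubated with 0.4 nM [125I]IPT and 8–10 competitor concentrations (10^-10 to 10^-5 M) in 50 mM Tris-HCl pH 7.4, 120 mM NaCl, 0.1% BSA for 1 h at room temperature. Nonspecific binding defined with 10 μM CFT. Filtered, gamma-counted, nonlinear regression. Mean ± SEM of three determinations in duplicate.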

In experiment [2] the target is T1, Sodium-dependent noradrenaline transporter (Homo sapiens, UniProt P23975). The experiment can be described thus: In vitro binding affinity in LLC-PK1 cells by Norepinephrine transporter binding assay by using [125I]-IPT as a radioligand. The experiment is classed as cell-based. Summed up: as §1
Experiment [3] deals with T2, Sodium-dependent serotonin transporter (Rattus norvegicus, UniProt P31652). The experiment can be described thus: In vitro binding affinity in LLC-PK1 cells by SERT binding assay by using [125I]IDAM as a radioligand. In kind it is cell-based. Summed up:
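LLC-PK1 membrane homogenates overexpressing SERT. Incubated with 0.4 nM [125I]IDAM and 8–10 competitor concentrations (10^-10 to 10^-5 M) in 50 mM Tris-HCl pH 7.4, 120 mM NaCl, 0.1% BSA for 1 h at room temperature. Nonspecific binding defined with 1 μM IDAM. Filter-bound activity gamma-counted, nonlinear regression. Mean ± SEM, three determinations in duplicate.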

Experiment [4] has as its target Sodium-dependent dopamine transporter (Rattus norvegicus) (UniProt P23977). The experiment can be described thus: Selectivity for Dopamine transporter; No inhibition.
Experiment [5] has as its target T2, Sodium-dependent serotonin transporter. The experiment can be described thus: Inhibition of 5-HT reuptake (SERT) in rat brain synaptosomes. The experiment is classed as subcellular.
Experiment [6] has as its target T1, Sodium-dependent noradrenaline transporter. The experiment can be described thus: Selectivity for norepinephrine transporter.

The source made the active and inactive calls. No cut-off for these calls is given here.

For orientation: Ki means a measure of affinity in units of concentration, obtained from inhibition or displacement. Low values mean higher affinity, high ones lower affinity.

T2 sequence (P31652 whole entry): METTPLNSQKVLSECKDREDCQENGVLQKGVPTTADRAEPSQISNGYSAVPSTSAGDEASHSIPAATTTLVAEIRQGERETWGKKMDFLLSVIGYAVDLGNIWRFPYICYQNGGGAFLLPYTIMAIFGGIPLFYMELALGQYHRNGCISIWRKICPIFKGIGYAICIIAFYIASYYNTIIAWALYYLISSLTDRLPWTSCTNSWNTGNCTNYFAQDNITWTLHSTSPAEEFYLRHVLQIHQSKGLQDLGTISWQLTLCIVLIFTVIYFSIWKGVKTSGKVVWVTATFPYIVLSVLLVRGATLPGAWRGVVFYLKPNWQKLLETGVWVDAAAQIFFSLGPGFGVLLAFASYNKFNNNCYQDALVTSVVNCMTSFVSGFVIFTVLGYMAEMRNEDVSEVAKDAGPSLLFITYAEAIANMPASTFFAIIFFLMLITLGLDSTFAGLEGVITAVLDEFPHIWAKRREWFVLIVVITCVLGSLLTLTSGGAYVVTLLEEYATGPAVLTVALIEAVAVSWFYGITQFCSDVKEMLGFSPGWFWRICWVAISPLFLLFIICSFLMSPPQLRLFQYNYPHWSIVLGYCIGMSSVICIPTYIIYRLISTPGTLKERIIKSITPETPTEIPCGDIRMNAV
T1 sequence (P23975 whole entry, looked up): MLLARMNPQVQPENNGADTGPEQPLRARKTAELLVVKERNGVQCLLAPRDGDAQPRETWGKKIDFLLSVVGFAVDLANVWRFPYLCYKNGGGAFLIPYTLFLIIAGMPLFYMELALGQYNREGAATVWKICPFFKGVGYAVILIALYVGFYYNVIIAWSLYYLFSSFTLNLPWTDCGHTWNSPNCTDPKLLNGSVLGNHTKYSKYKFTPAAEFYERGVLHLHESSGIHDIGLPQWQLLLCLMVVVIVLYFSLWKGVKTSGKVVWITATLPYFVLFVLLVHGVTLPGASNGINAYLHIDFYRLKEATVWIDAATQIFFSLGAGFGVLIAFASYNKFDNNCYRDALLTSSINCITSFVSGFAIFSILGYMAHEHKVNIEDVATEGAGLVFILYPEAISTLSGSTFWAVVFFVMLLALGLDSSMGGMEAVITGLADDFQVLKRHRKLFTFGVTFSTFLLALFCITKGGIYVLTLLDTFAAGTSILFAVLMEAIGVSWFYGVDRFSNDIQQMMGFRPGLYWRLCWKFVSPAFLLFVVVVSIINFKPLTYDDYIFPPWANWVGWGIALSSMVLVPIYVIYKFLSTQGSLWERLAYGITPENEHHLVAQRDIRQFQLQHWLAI
Sequence of Sodium-dependent dopamine transporter (P23977 whole entry): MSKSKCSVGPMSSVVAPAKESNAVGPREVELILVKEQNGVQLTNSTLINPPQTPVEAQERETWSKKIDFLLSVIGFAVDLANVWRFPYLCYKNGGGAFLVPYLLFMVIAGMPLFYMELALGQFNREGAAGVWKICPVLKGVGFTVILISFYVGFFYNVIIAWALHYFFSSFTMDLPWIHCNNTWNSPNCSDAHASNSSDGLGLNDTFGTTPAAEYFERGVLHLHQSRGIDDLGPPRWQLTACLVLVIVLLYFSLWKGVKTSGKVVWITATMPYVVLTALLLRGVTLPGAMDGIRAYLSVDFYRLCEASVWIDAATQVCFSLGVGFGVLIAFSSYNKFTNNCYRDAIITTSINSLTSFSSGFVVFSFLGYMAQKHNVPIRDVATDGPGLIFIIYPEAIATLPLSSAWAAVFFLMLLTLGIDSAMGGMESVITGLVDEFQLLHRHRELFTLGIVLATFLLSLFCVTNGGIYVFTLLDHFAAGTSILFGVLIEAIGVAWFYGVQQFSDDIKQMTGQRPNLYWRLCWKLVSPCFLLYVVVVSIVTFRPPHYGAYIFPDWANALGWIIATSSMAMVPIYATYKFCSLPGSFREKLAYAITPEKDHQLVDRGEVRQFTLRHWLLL
Sequence of Sodium-dependent dopamine transporter (Rattus norvegicus) (P23977 whole entry): as above

For `CN(C)Cc1ccccc1Sc1ccc(I)cc1N`, the Ki in experiment [1] and in experiment [2] was 699 nM throughout.

For the molecule `Cc1ccc(Sc2ccccc2CN(C)C)c(N)c1`, the affinity in experiment [3], expressed as Ki, was 1.1 nM.

In turn, `COc1ccc(Sc2ccccc2CN(C)C)c(N)c1` registered a Ki in experiment [3] of 1.1 nM.

For `CN(C)Cc1ccccc1Sc1ccc(CF)cc1N`, affinity in experiment [3] was put at a Ki of 1.1 nM.

For the molecule `CN(C)C(=O)c1ccccc1Sc1cc(N)c(Cl)cc1[N+](=O)[O-]`, the Ki in experiment [1] is 3050 nM; in experiment [2], 15000 nM; in experiment [3], 2.39 nM.

`CN(C)Cc1ccccc1Sc1cc(F)c(Cl)cc1[N+](=O)[O-]`: the values for the Ki in experiment [1], in experiment [2] and in experiment [3] were 31900 nM, 2810 nM and 4.16 nM, respectively.

As to `CN(C)Cc1ccccc1Sc1ccc(Cl)cc1CO`, in experiment [4], the NI entry is “inactive”. Besides, the figures for the Ki in experiment [5] and in experiment [6] were 2.1 nM and 55 nM, respectively.

(Values after ChEMBL document CHEMBL1136006, “New PET imaging agent for the serotonin transporter: [(18)F]ACF (2-[(2-amino-4-chloro-5-fluorophenyl)thio]-N,N-dimethyl-benzenmethanamine)” (J Med Chem, 2002).)
